Experiment [1] concerns the target T1, DNA (cytosine-5)-methyltransferase 1 (Homo sapiens, UniProt P26358). In words: Inhibition of human recombinant DNMT1 expressed in […] assessed as inhibition of tritiated methyl incorporation from [3H]-labeled AdoMet into hemimethylated DNA duplex at 500 uM after 2 hrs by liquid scintillation counting analysis relative to control. Type of experiment: cell-based. An outline of the steps:
(§1)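 Human recombinant DNMT1 transferred tritiated methyl from [3H]-AdoMet onto a short hemimethylated DNA duplex carrying 8 CpGs, and direct incorporation of the radiolabel was measured. Compounds were first screened at a single concentration.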

Experiment [2] concerns the target T1, DNA (cytosine-5)-methyltransferase 1. In words: Inhibition of human recombinant DNMT1 expressed in […] assessed as inhibition of tritiated methyl incorporation from [3H]-labeled AdoMet into hemimethylated DNA duplex after 2 hrs by liquid scintillation counting analysis. Type of experiment: cell-based. An outline of the steps: as §1
For another experiment, the system named is DU-145. Briefly: Cytotoxicity against human DU145 cells after 72 hrs by MTS assay. The class given is functional. The conditions noted are these: DU-145, 72 h, read-out: TC50 (the source's name). (In general: Tetrazolium assays rely on reduction of a dye to a coloured formazan, in cell work by metabolically active cells.)
Experiment [3] is described as follows: Inhibition of Escherichia coli DAM by [3H]-SAM incorporation assay. An outline of the steps:
(§2)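 In vitro methyltransferase activity was quantified with a biotin–avidin microplate kinetic assay based on [3H]-SAM incorporation. G9a was tested up to 1 mM.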

Experiment [4] in a line: Inhibition of G9a (unknown origin) by [3H]-SAM incorporation assay. An outline of the steps: as §2
A short description of experiment [5]: Inhibition of Spiroplasma M.SssI using unmethylated DNA as substrate after 2 hrs by agarose gel electrophoresis.
The target of experiment [6] is DNA (cytosine-5)-methyltransferase 3A (Mus musculus) (UniProt O88508). In words: Binding affinity to mouse Dnmt3A catalytic domain assessed as inhibition of AdoHcy binding at 0.85 mM by WaterLOGSY spectroscopic analysis.

Activity calls are given as the source filed them. The calls are words filed in the database; no cut-off is given here. Where only a bound is given, the exact number is not on record here.

T1 sequence (P26358 whole entry): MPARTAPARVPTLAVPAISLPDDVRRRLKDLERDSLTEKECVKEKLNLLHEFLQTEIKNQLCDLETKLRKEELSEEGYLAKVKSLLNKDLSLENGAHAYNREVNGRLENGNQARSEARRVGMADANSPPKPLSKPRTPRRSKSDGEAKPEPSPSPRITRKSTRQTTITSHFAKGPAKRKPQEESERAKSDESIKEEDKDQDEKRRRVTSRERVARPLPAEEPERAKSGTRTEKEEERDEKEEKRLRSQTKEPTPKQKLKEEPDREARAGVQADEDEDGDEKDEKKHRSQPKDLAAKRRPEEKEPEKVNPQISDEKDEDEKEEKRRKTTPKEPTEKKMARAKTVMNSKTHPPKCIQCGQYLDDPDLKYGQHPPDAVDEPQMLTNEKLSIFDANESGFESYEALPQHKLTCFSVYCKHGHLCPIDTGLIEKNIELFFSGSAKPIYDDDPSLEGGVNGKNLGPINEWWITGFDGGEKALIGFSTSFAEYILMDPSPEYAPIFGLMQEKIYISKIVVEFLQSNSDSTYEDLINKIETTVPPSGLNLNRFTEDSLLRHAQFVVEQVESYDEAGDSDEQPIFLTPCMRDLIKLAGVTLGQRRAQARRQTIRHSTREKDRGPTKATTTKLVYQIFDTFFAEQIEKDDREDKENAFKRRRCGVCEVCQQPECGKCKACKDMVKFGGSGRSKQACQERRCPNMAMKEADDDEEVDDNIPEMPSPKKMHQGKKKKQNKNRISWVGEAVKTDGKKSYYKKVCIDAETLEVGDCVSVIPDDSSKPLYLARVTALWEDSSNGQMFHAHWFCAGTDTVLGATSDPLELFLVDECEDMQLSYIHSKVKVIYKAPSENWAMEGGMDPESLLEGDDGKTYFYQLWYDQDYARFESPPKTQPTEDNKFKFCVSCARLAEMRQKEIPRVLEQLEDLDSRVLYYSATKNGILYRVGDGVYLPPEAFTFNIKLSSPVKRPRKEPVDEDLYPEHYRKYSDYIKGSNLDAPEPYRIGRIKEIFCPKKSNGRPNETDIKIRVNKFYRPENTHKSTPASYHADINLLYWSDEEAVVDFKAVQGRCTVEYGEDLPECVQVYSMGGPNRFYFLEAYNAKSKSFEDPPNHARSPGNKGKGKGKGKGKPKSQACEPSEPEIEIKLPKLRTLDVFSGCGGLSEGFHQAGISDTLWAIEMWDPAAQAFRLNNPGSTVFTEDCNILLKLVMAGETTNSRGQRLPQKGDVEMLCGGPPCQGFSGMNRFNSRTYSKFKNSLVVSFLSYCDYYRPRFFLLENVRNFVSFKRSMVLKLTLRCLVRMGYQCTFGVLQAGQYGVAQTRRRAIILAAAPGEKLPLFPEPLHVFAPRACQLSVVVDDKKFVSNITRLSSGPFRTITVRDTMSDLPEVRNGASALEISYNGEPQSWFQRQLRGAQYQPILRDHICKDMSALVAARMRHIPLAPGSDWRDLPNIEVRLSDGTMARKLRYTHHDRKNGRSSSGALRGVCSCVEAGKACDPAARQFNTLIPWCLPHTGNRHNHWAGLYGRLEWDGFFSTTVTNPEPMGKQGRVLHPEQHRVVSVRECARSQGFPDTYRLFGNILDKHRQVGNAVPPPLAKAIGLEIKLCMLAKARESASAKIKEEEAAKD

For `O=C(O)[C@H](Cc1c[nH]c2ccccc12)n1c(=O)[nH]c2ccccc2c1=O`, the inhibition – broadly, the change of the read-out against control, counted positive when it falls – in experiment [1] is “inactive”.

On to `O=C(O)[C@H](Cc1c[nH]c2ccccc12)NSc1ncccc1[N+](=O)[O-]`, for which the half-maximal inhibitory concentration (IC50) (in general, the concentration that inhibits the measured activity by half) in experiment [2] came out at 20 µM. In addition, the CC50 in the experiment on DU-145 was 211 µM.

For `O=C(O)[C@H](Cc1c[nH]cn1)N1C(=O)c2ccccc2C1=O`, the inhibition result in experiment [1] is “inactive”.

On to `O=C(O)C1C(Cc2c[nH]c3ccccc23)CCN1C(=O)c1ccccc1` (stereo not given), for which the IC50 in experiment [3] was more than 750 µM; in experiment [4], more than 1000 µM. For the same molecule, the inhibition in experiment [1] was 50%.

Turning to `O=C(O)[C@@H](Cc1c[nH]c2ccccc12)CN1C(=O)c2ccccc2C1=O`, the inhibition result in experiment [1] was “inactive”.

Take `O=C(O)[C@@H]1[C@H](Cc2c[nH]c3ccccc23)CCN1C(=O)c1ccc2ccccc2c1`: the IC50 in experiment [2] stood at 128 µM. Besides, the CC50 in the experiment on DU-145 amounted to 280 µM.

Turning to `O=C(CN1C(=O)c2ccccc2C1=O)N[C@@H](Cc1c[nH]c2ccccc12)C(=O)O`, the inhibition entry in experiment [1] is “inactive”.

For the molecule `O=C(O)C[C@H](Cc1c[nH]c2ccccc12)N1C(=O)c2ccccc2C1=O`, in experiment [1], the inhibition result is “inactive”.

`O=C(O)[C@@H]1[C@H](Cc2c[nH]c3ccccc23)CCN1C(=O)CN1C(=O)c2ccccc2C1=O`: the inhibition entry in experiment [1] was “inactive”.

Regarding `O=C(O)[C@H](Cc1c[nH]c2ccccc12)N1C(=O)c2ccccc2C1=O`, the half-inhibitory concentration (IC50) in experiment [5] was found to be 0.115 µM; in experiment [2], 390 µM. Besides, the CC50 in the experiment on DU-145 turned out to be 660 µM. In addition, the inhibition in experiment [6] was 50%.

Take `NC(=O)[C@H](Cc1c[nH]c2ccccc12)N1C(=O)c2ccccc2C1=O`: the inhibition entry in experiment [1] was “inactive”.

In the case of `O=C(O)[C@H](Cc1c[nH]c2ccccc12)CN1C(=O)c2ccccc2C1=O`, the inhibition entry in experiment [1] was “inactive”.

On to `O=C(O)CN1C(=O)c2ccccc2C1=O`, for which the inhibition result in experiment [1] is “inactive”.

`O=C(O)[C@H](Cc1csc2ccccc12)N1C(=O)c2ccccc2C1=O`: the half-inhibitory concentration (IC50) in experiment [2] amounted to 230 µM.

For the molecule `O=C(O)[C@H](Cc1c[nH]c2ccccc12)NSc1ccc([N+](=O)[O-])cc1[N+](=O)[O-]`, the IC50 in experiment [2] is 40 µM. The CC50 with DU-145 turned out to be 103 µM.

Turning to `O=C(O)[C@H](Cc1cc(=O)[nH]c2ccccc12)N1C(=O)c2ccccc2C1=O`, the inhibition entry in experiment [1] is “inactive”.

Take `O=C(O)[C@H]1[C@@H](Cc2c[nH]c3ccccc23)CCN1C(=O)c1ccccc1`: the 50% inhibitory concentration (IC50) in experiment [2] amounted to 73 µM. Also, the CC50 with DU-145 amounted to 232 µM.

Turning to `O=C(O)[C@H](Cc1ccccc1)N1C(=O)c2ccccc2C1=O`, in experiment [1], the inhibition entry was “inactive”.

As for `O=C(O)C1C(Cc2c[nH]c3ccccc23)CCN1C(=O)c1ccc2ccccc2c1` (stereo not given), the inhibition in experiment [1] is 50%.

`O=C(O)[C@@H]1[C@H](Cc2c[nH]c3ccccc23)CCN1Sc1ccc([N+](=O)[O-])cc1[N+](=O)[O-]`: the concentration for half-maximal inhibition (IC50) in experiment [2] was determined as 80 µM. Besides, the CC50 with DU-145 is 250 µM.

Take `O=C(O)[C@@H]1[C@H](Cc2c[nH]c3ccccc23)CCN1C(=O)c1ccccc1`: the IC50 in experiment [2] came to 98 µM. Besides, in the experiment with DU-145, the CC50 amounted to 230 µM.

For the molecule `O=C(O)[C@H]1[C@@H](Cc2c[nH]c3ccccc23)CCN1C(=O)c1ccc2ccccc2c1`, the IC50 in experiment [2] came out at 50 µM. Moreover, in the experiment on DU-145, the CC50 was 130 µM.

Turning to `N[C@@H](Cc1c[nH]c2ccccc12)C(=O)O`, the inhibition entry in experiment [1] was “inactive”.

For the origin of these results see ChEMBL document CHEMBL3108732, “Synthesis and evaluation of analogues of N-phthaloyl-l-tryptophan (RG108) as inhibitors of DNA methyltransferase 1” (J Med Chem, 2014).
